Only some compounds are listed: those with a hit (about 4% of all), similar ones and a draw of the others.
rRNA inh HTS: reduced GFP signal of wild-type E. coli, primary screen, bacterial rRNA inhibitor project, GFP/RFP fluorescence, OD600, single point; E. coli WT GFP vs humanized-ribosome RFP mutants, 24 h; active compounds read low; DMSO median 0, no signal -100; GFP signal change (wild-type ribosome), % (concentration not given with the values); actives 1.6% (n = 350,000); AID 720706, 2013;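 active means significant combined selectivity score with lowered wild-type GFP, culture density cut under 30%, mutant RFP and density less affected; inactive means any of these conditions unmet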
SIRT5 inh: SIRT5 desuccinylase inhibitors, primary screen, biochemical, fluorescence imaging, single point, set 5; Purified SirT5, succinyl-peptide AMC, trypsin-coupled fluorescence; inhibition, % at 15 µM; actives 1.1% (n = 330,000); in the data active means inhibition above about 15%; inconclusive means no clear call, values can overlap the other calls
FGF22 binding: binders of human FGF22 protein, primary screen, FGF22 synaptogenesis inhibitor project, biophysical, thermal shift, single point. Fibroblast growth factor 22 (Homo sapiens), Q9HCT0. recombinant FGF22 thermal shift, SYPRO orange fluorescence; percent of sucrose octasulfate shift, DMSO zero. activity (Tm shift, normalised), % at 9.99 µM. actives 1.5% (n = 340,000);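 active means mean Tm shift, scaled 0 neutral to 100 positive control, at about 1.3% or above, every replicate too, limit read from the data; inconclusive means no clear call, values can overlap the other calls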
Target sequence (Q9HCT0 whole entry, looked up): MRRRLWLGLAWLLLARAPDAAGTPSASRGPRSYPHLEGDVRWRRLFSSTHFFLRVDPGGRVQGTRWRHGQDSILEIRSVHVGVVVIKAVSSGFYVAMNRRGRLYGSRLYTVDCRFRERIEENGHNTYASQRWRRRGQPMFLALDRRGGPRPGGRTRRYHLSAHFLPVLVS
E-selectin induc: E-selectin induction in HUVECs, primary screen, imaging, HUVEC, immunofluorescence imaging, single point; P16581; normalized: neutral wells 0, TNF-alpha wells 100; activation, % at 7.58 µM; actives 0.37% (n = 260,000); AID 686992, 2013;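 active means mean E-selectin-positive cell signal at least 10% of the positive control, reached in at least 60% of replicates, without over 20% cell loss; inconclusive means no rule given, readout overlaps actives, possibly toxicity-flagged; inactive means the rest, including those meeting only one limit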
Target sequence (P16581 whole entry, looked up): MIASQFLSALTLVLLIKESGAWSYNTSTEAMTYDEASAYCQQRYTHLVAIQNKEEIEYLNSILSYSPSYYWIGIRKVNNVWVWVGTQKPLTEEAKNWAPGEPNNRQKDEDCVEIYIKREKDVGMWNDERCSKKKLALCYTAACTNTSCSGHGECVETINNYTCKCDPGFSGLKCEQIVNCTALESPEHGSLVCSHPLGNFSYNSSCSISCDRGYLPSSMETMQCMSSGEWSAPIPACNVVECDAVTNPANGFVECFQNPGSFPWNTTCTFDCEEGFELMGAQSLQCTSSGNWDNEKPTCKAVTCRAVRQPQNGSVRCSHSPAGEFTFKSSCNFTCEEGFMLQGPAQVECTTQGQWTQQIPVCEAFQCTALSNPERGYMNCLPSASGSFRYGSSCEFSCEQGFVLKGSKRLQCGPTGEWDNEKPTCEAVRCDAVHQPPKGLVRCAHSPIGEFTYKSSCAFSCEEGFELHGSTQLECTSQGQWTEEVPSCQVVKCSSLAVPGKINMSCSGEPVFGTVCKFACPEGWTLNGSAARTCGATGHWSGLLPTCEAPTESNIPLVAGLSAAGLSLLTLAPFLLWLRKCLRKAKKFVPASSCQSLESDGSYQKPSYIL
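System: HUVEC, human umbilical vein endothelial cells; quantity: 3,000 cells/well; buffer or medium: EGM-2 medium, gelatin-coated wells; dosing: single-point compound dose; detection: immunofluorescence imaging; evaluation: % PE-positive cells; benchmarks: TNF-alpha, DMSO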
FN deposition inh: inhibitors of fibronectin matrix deposition, primary screen, AH1F cells, Alexa488-fibronectin fluorescence, plate reader | AH1F fibroblasts, overnight | inhibition, % at 12.6 µM | actives 0.086% (n = 350,000) | AID 743247, 2014;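 active means mean inhibition across replicates of 30% or more, regardless of how many single replicates reach that level; inconclusive means mean under 30% yet at least half of replicates reach 30%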
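material = AH1F fibroblast monolayer depositing Alexa488-labelled fibronectin into matrix | amount = 10000 AH1F cells/well | buffer or medium = DMEM plus 2% serum, read in PBS | incubation = 1 h cell adhesion before compound, then overnight fibronectin incubation | detection = fluorescence at 485 nm excitation, 525 nm emission | evaluation = percent inhibition as loss of matrix-bound fibronectin fluorescence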
C2C12 statin: suppressors of statin myotoxicity in C2C12 myotubes, primary screen, cell-based, single point, plate reader; rescue of ATP level, % at 7.49 µM; C2C12 myotubes + simvastatin, ATP luminescence, 48 h; scaled: DMSO 0, geranylgeraniol control 100; actives 0.78% (n = 330,000); AID 602340, 2012;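 active means mean ATP rescue above about 67%, or every replicate alone reaching that limit, limit read from the data, passing the limit was not always enough; inconclusive means no clear call, values can overlap the other calls; inactive means mean under the limit and some replicate under it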;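 further: myotubes were challenged with 10 µM simvastatin during compound exposure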
Each line names hits and unclear results; the compound was inactive in the other large screens; ! = not confirmed by another sample.

C/C=C/c1cnc2c(c1)C(=O)N([C@H](C)CO)C[C@H](C)[C@@H](CN(C)C(=O)Cc1ccccc1)O2	none (no result: FN deposition inh)
Cc1ccc(S(=O)(=O)N(C)C[C@@H]2Oc3cc(C#Cc4ccncc4)ccc3S(=O)(=O)N([C@@H](C)CO)C[C@@H]2C)cc1	SIRT5 inh 16
CC(C)NC(=O)N(C)C[C@@H]1Oc2ccc(NC(=O)CCC(F)(F)F)cc2CC(=O)N([C@@H](C)CO)C[C@@H]1C	none (no result: FN deposition inh)
COc1ccc(-c2ccc3c(c2)[C@H]2[C@H](CCN2S(=O)(=O)c2ccccc2F)[C@@H](CO)N3)cc1	none (no result: rRNA inh HTS, SIRT5 inh, E-selectin induc, FN deposition inh)
COc1ccc(-c2[nH]ncc2CN2CCCC(C(=O)c3cccc(OC)c3)C2)cc1 (centres undefined)	SIRT5 inh 18
Cc1nc(N)c(CC(Br)CBr)c(Cl)n1 (centres undefined)	rRNA inh HTS -38.4 (no result: E-selectin induc)
CC(=O)N1[C@H](CO)[C@H](c2ccc(-c3ccncc3)cc2)[C@@H]1CNC(=O)CC1CC1	SIRT5 inh 22 (no result: FGF22 binding, C2C12 statin)
C[C@@H]1CCCCO[C@H](CN(C)C(=O)CCCN(C)C)[C@@H](C)CN([C@H](C)CO)C(=O)c2cc(NS(=O)(=O)c3ccccc3)ccc2O1	none (no result: C2C12 statin)
Cc1noc(C)c1S(=O)(=O)Nc1ccc2c(c1)CC(=O)N([C@H](C)CO)C[C@H](C)[C@H](CN(C)Cc1ccc3c(c1)OCO3)O2	none (no result: E-selectin induc, FN deposition inh)
COc1ccc(CN(C)C[C@H]2OCCCC[C@@H](C)Oc3ccc(NC(=O)Nc4ccc(F)cc4)cc3C(=O)N([C@@H](C)CO)C[C@@H]2C)cc1	SIRT5 inh 99.8 (no result: E-selectin induc, FN deposition inh)
O=C(Nc1ccccc1)Nc1cc(OCC(F)(F)F)cc(OCC(F)(F)F)c1	FGF22 binding 43.6 (no result: E-selectin induc, C2C12 statin)
C/C=C/c1ccc([C@H]2[C@H](CO)N(S(=O)(=O)CC)C23CN(C(=O)CC)C3)cc1	none (no result: FN deposition inh, C2C12 statin)
C[C@H]1CN([C@@H](C)CO)C(=O)Cc2cc(NC(=O)C3CCCCC3)ccc2O[C@H]1CN(C)Cc1ccc(C(=O)O)cc1	none (no result: FN deposition inh)
NNc1nc(-c2ccccc2)cc(-c2ccc(Br)cc2)n1	rRNA inh HTS -25
CC(C)(C)N1CC(C(=O)Nc2ccc(C(N)=O)cc2)CC1=O (centres undefined)	FGF22 binding 44 (no result: SIRT5 inh)
Cc1ccc(SCC(=O)OCC(=O)NCc2cccs2)cc1	none
COCCCNc1nc(=S)[nH]c2cc(OC)c(OC)cc12	none (no result: rRNA inh HTS, SIRT5 inh, FGF22 binding, E-selectin induc, FN deposition inh)
CCCCOC(=O)C1=C(C)N(C)C(=O)NC1c1cc2c(cc1Br)OCO2 (centres undefined)	none
O=C(N/N=C/c1ccc(N2CCCC2)c([N+](=O)[O-])c1)c1cccnc1	FN deposition inh 31.2 (no result: E-selectin induc, C2C12 statin)
C[C@H]1CN([C@@H](C)CO)C(=O)c2cc(NC(=O)Nc3cccc4ccccc34)ccc2O[C@H]1CN(C)C	none (no result: FN deposition inh)
Oc1ccc(C[C@H]2CNC(=S)N2CC2CCCN2C[C@H](Cc2ccc(O)cc2)N2C[C@H](Cc3ccc(O)cc3)N(CC3CCCCCC3)C2=S)cc1 (some centres undefined)	SIRT5 inh 17 (no result: FN deposition inh)
C[C@@H]1CN([C@@H](C)CO)C(=O)c2cc(NC(=O)C3CC3)ccc2O[C@H]1CN(C)C(=O)Nc1ccc2c(c1)OCO2	none (no result: FN deposition inh)
Cc1ccc(S(=O)(=O)N2[C@@H](c3ccc(C(C)(C)C)cc3)C(C(=O)O)=CC[C@H]2c2cccc(Cl)c2)cc1	none (no result: FGF22 binding)
CCOc1ccccc1N1CCN(C(=O)c2ccc3[nH]c4c(c3c2)CCCC4)CC1	rRNA inh HTS -27
CO[C@H]1CN(C)C(=O)c2ccc(NS(=O)(=O)c3ccc(-c4ccccc4)cc3)cc2OC[C@@H](C)NC[C@H]1C	none (no result: SIRT5 inh)
COc1ccc(C(C(=O)NC(C)(C)C)N(CCO)C(=O)CCC(=O)Nc2cc(C)on2)cc1 (centres undefined)	FGF22 binding 43 (no result: E-selectin induc)
O=C(N[C@@H]1CC[C@H](CC(=O)N2CCC(Cc3ccccc3)CC2)O[C@@H]1CO)c1cnccn1	none
O=C(Cc1ccccc1F)Nc1cccc(S(=O)(=O)N2CCOCC2)c1	SIRT5 inh 17 (no result: C2C12 statin)
COc1ccc(/C=C2/C(=O)N(Cc3ccccc3)N=C2C)cc1	none (no result: C2C12 statin)
C[C@H](CO)N1C[C@H](C)[C@H](CN(C)C(=O)C2CCOCC2)Oc2cc(C3=CCCC3)ccc2S1(=O)=O	none
c1ccc(-c2noc(CC3CCCCC3)n2)cc1	FGF22 binding 42.9 (no result: E-selectin induc)
C[C@H](CO)N1C[C@H](C)[C@H](CN(C)Cc2ccc(-c3ccccc3)cc2)Oc2cc(C#CC(C)(C)O)ccc2S1(=O)=O	SIRT5 inh 20
COc1ccccc1-c1cn(CC[C@H]2CC[C@@H](NC(=O)C3CC3)[C@H](CO)O2)nn1	none
C[C@H](CO)N1C[C@H](C)[C@@H](CN(C)C(=O)C2CCCCC2)OCCCC[C@H](C)Oc2ccc(NC(=O)Nc3ccc4c(c3)OCO4)cc2C1=O	SIRT5 inh 16.3 (no result: FN deposition inh, C2C12 statin)
Cc1noc(C)c1NC(=O)Nc1ccc2c(c1)CC(=O)N([C@H](C)CO)C[C@@H](C)[C@@H](CN(C)Cc1ccc(Oc3ccccc3)cc1)O2	none (no result: SIRT5 inh, FN deposition inh)
CCCN(C)C[C@H]1Oc2cc(C#CC3(O)CCCC3)ccc2S(=O)(=O)N([C@@H](C)CO)C[C@H]1C	none (no result: FN deposition inh)
Cc1nn(C)c(C)c1CNC(=O)Nc1ccc(Cl)cc1	none
C[C@H](O)C#Cc1ccc2c(c1)O[C@H](CN(C)Cc1ccccc1)[C@H](C)CN([C@H](C)CO)S2(=O)=O	none
CCOC(=O)Cn1cc(/C=C(/C#N)C(=O)NC(C)C)c2ccccc21	E-selectin induc 83
Cc1ccsc1-c1n[nH]c(=S)n1C1CCCCC1	rRNA inh HTS -40.8 (no result: C2C12 statin)
COc1cc2c(cc1OC)CN(C(=O)[C@H]1[C@@H]3C(=O)O[C@@H](c4ccccc4)[C@@H](c4ccccc4)N3[C@@H](c3ccccc3OCCO)[C@]13C(=O)Nc1ccccc13)CC2	none (no result: rRNA inh HTS, E-selectin induc, FN deposition inh, C2C12 statin)
O=c1c([N+](=O)[O-])c(N2CCOCC2)c2ccccc2n1Cc1ccccc1	none (no result: C2C12 statin)
CCCNC(=O)[C@@H]1[C@@H](CO)[C@@H]2Cn3c(ccc(-c4cccc(OC)c4)c3=O)[C@H]1N2CC	none (no result: FGF22 binding, FN deposition inh, C2C12 statin)
COc1cc2[nH]c(=S)nc(NCCc3ccc(C)cc3)c2cc1OC	rRNA inh HTS -26.4 (no result: E-selectin induc, C2C12 statin)
CCCc1cc(NCCCn2ccnc2)n2nc(C)c(-c3ccccc3)c2n1	SIRT5 inh 18 (no result: E-selectin induc, C2C12 statin)
N=c1c2c(n(Cc3ccc(Br)cc3)c3c1CCC3)CCCC2	FGF22 binding 43.4 (no result: E-selectin induc, C2C12 statin)
C[C@@H]1CN([C@H](C)CO)C(=O)c2cc(NC(=O)Nc3ccc(F)cc3)ccc2O[C@@H](C)CCCCO[C@@H]1CN(C)C(=O)c1ccccc1	FGF22 binding 1.4 (no result: FN deposition inh, C2C12 statin)
Nc1nnc(CC(=O)N/N=C/c2ccc(-c3cccc(C(=O)O)c3)o2)s1	SIRT5 inh 20 (no result: C2C12 statin)
CCOC(=O)c1ccc(NC(=S)Nc2ccc(C)cc2)cc1	none (no result: E-selectin induc)

Assay outcomes from PubChem BioAssay.
